Efflux pump inh: inhibitors of Candida efflux pumps in yeast, primary screen, S. cerevisiae, Nile Red, multiplex; S. cerevisiae Candida pump triplex; inhibition, % at 10 µM; 0.44% of 330,000 active;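 active means plate passing quality check with inhibition over a set limit, or well fluorescence over plate mean plus 4 SD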;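 further: Nile Red retained in pooled yeast measured as flow cytometry median fluorescence; 0% = buffer negative control and 100% = Enniatin B positive control; higher means more Nile Red kept so more efflux inhibition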
Tb MetRS inh: T. brucei MetRS inhibitors, primary screen, biochemical, luminescence; methionyl-tRNA synthetase (Trypanosoma brucei brucei); purified T. brucei MetRS, ATP depletion, Kinase-Glo luminescence; inhibition, % at 11.9 µM; 0.4% of 360,000 active; AID 624268, 2012;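 active means inhibition above a per-plate cutoff of the control wells' mean inhibition plus 3 SD, cut at about 5.5% in these data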;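 further: 0% = DMSO wells median and 100% = median of wells with control inhibitor compound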
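Material: T. brucei methionyl-tRNA synthetase, purified; reagent: substrates ATP, L-methionine and bulk Escherichia coli tRNA; dosing: 11.9 µM single point; timing: 15 min plus 2 h at 25 °C; detection: luminescence of leftover ATP; evaluation: % inhibition; control set: DMSO-only wells as low control; replicates: singlicate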
SMARCA2 act: SMARCA2 (BRM) function activators, primary screen, cell-based, luminescence, high throughput; MG213 cells, MMTV-luciferase reporter, dexamethasone, overnight; activation, % at 9.1 µM; 1% of 370,000 active; AID 652017, 2013; in the data active means activation above about 7.8%;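 further: 0% = vehicle wells and 100% = reference activator wells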
H9c2 TAG inh: inhibitors of triacylglycerol accumulation, primary screen, cell-based, uHTS, fluorescence, H9c2; H9c2 cells, Nile Red lipid (TAG) fluorescence; cells loaded with 200 µM oleic acid; inhibition, % at 12.5 µM; 0.66% of 230,000 active; AID 651582, 2012;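 active means pattern-corrected inhibition of lipid staining of at least 50% with the nuclear-stain viability signal not falling by more than 50%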;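 further: 0% = DMSO wells and 100% = triacsin C control wells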
AHR act: AHR activators, primary screen, cell-based, luminescence, luciferase reporter, human. Aryl hydrocarbon receptor (Homo sapiens), P35869. 2.5% of 320,000 active. AID 2796, 2010. activation, % at 5 µM. AHR-responsive luciferase reporter cells; in the data active means activation above about 47%;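 further: 0% = vehicle wells and 100% = reference agonist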
Target sequence (P35869 whole entry, looked up): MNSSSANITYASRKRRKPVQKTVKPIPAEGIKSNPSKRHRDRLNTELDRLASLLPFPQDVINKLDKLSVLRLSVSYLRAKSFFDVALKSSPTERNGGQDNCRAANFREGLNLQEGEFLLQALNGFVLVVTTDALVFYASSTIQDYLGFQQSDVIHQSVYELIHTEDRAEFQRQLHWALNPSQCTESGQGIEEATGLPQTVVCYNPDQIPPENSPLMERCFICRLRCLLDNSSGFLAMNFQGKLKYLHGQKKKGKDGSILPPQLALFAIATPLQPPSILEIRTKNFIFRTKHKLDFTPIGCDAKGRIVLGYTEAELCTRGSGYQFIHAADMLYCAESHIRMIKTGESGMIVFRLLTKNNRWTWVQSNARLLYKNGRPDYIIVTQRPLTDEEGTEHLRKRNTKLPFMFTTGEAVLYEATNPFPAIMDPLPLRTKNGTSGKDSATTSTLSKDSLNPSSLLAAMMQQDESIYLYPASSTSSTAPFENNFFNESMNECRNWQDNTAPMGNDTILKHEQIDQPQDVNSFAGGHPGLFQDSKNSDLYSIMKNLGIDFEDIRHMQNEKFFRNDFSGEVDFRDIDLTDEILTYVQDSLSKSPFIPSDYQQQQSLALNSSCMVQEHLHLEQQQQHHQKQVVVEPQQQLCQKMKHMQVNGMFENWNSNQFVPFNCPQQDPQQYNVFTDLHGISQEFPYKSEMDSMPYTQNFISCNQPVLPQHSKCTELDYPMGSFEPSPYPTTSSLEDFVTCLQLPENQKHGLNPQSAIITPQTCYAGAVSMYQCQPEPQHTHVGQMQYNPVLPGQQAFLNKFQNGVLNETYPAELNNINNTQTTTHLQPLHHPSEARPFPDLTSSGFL
SMARCA2 conf: SMARCA2 (BRM) function activators, confirmation, cell-based, luminescence, triplicate; activation, % at 9.1 µM; shares compounds with SMARCA2 act; 30% of 3,500 active; AID 652260, 2013; MG213 cells, MMTV-luciferase with dexamethasone, overnight; MG213 cells expressing E1A, Rb sequestered; DMSO wells 0%, reference activator 100%;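 active means activation above its plate's cutoff, the mean activation of tested wells plus 3 SD, cut at about 7.9% in these data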
GAL4-VP16 Luc: GAL4-VP16 luciferase reporter activation, counter-screen for SMARCA2 (BRM) activator project, cell-based, pG5luc, luminescence, high throughput; activation, % at 9.1 µM; shares compounds with SMARCA2 act; HEK293 GAL4-VP16 pG5luc reporter; scaled: DMSO wells 0%, SAHA wells 100%; 41% of 3,500 active;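 active means activation above the solvent-only control well mean plus 3 SD, averaged across control plates, cut at about 5.2% in these data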
* = called active by the depositor; · = not tested or not shown; ! = a repeat was not active. An excerpt weighted towards active compounds, which were near 4.1% of everything screened.

SMILES | Efflux pump inh | Tb MetRS inh | SMARCA2 act | H9c2 TAG inh | AHR act | SMARCA2 conf | GAL4-VP16 Luc
CCN(CC)C(=O)CC[C@@H]1CC[C@]2(CCCN(Cc3ccc(Cl)cc3)C2)O1 | · | · | -3 | · | · | · | ·
COc1ccc(S(=O)(=O)N2CCCc3nc(C)c(C)cc32)cc1 | · | · | 4 | · | · | · | ·
Nc1nn(-c2ccccc2)c(N)c1N=Nc1ccccc1 | 2 | 0 | 15* | · | 21 | 7 | 27*
COc1cccc(NS(=O)(=O)CC23CCC(CC2=O)C3(C)C)c1 (stereo not drawn) | 0 | -1 | 1 | -10 | 4 | · | ·
COC(=O)C1CN(Cc2cn(Cc3ccc(Cl)cc3)nn2)CCS(=O)(=O)N1Cc1ccc(C)cc1 (stereo not drawn) | · | · | 0 | · | · | · | ·
COc1ccc(S[C@]2(C(=O)N(C)C)CC(=O)N(C(=O)CCc3ccccc3)[C@@H]2c2ccc(OC)cc2)cc1 | · | · | -4 | · | · | · | ·
CC(COc1cccc(OC(F)(F)F)c1)CN1CCC(C(O)(c2ccccc2)c2ccccc2)CC1 (stereo not drawn) | · | · | -3 | · | · | · | ·
Cn1c(CN2CCOCC2)nnc1SCc1ccccc1 | 0 | 0 | -3 | · | -1 | · | ·
COCCCN1C(=O)[C@H](CC(=O)N2CCCC2)[C@]2(C(=O)OC)CCCCC=C12 | · | · | -5 | · | · | · | ·
COc1cc2c(cc1OC)C(c1cc3ccc(C)cc3[nH]c1=O)N(C(=O)c1ccco1)CC2 (stereo not drawn) | 0 | 0 | 11* | · | 4 | 0 | 1
O=C1NC(=Nc2ccccc2)S/C1=C\c1cccs1 | 0 | 0 | 13* | -4 | 72* | 15* | 6.8*
CC(=O)Nc1nc(=O)c2ccccc2s1 | 0 | -1 | 8.3* | · | 3 | 1 | 2
O=C(NCc1ccccc1Cl)c1cc(=O)[nH]c2ccccc12 | 0 | 0 | 8.4* | · | 0 | 3 | 1
O=[N+]([O-])c1cccc2nc(-c3ccccc3)c(-c3ccccc3)nc12 | 0 | -2 | 1 | · | 2 | · | ·
O=C(OCc1cn(Cc2ccccc2)nn1)N1CCOCC1 | · | · | 2 | · | · | · | ·
COC(=O)C[C@@H]1CC[C@H]2[C@H](COc3ccc(NC(=O)Nc4ccc(C#N)cc4)cc3C(=O)N2C)O1 | · | · | -6 | · | · | · | ·
CCCCN1CCS(=O)(=O)N(Cc2cn(Cc3cccc(Cl)c3)nn2)C(C(=O)OC)C1 (stereo not drawn) | · | · | -2 | · | · | · | ·
COc1ccc(/C=C2\COc3ccccc3C2=O)c(OC)c1 | 0 | 0 | 8.9* | · | 1 | 6 | 5.2*
C=CCn1c(-c2c(C)nc3cc(C)ccn23)n[nH]c1=S | 0 | -1 | 9.1* | · | 5 | -3 | 0
Nc1ccc2cc3ccc(N)cc3nc2c1 | · | · | 43* | · | · | -11 | -2
COc1ccc(S[C@]2(C(=O)N3CCOCC3)CC(=O)N(c3ccc(C#N)cc3)[C@@H]2c2ccc(OC)cc2)cc1 | · | · | -2 | · | · | · | ·
CCOc1ccc(CC(=O)N/N=C/c2cccnc2)cc1 | 0 | 2 | 1 | 5 | 2 | · | ·
NNC(=O)c1nnsc1-c1csnn1 | · | 0 | 9.1* | -6 | · | -1 | 0
c1ccc2c(N3CCCCC3)nc(N3CCCCC3)nc2c1 | 0 | -1 | -1 | 16 | 9 | · | ·
COc1cc(O)c2c(=O)c3c(OC)c(O)ccc3oc2c1 | 0 | 0 | 9.7* | -10 | -3 | 9.0* | 4
SMILES | Efflux pump inh | Tb MetRS inh | SMARCA2 act | H9c2 TAG inh | AHR act | SMARCA2 conf | GAL4-VP16 Luc
CC(C)(C)C(=O)OC12CCCN(C1)/C(=C/c1cccnc1)C2 (stereo not drawn) | · | · | -5 | · | · | · | ·
Fc1ccccc1-c1n[nH]c(=S)n1N=Cc1cccc(OCc2ccccc2)c1 | · | · | -4 | · | · | · | ·
Cc1ccc(S(=O)(=O)NC(=O)NC(C)c2ccc(F)cc2)cc1 (stereo not drawn) | 0 | 0 | 8.0* | · | 3 | 0 | 1
C(=Cc1c[nH]c2ccccc12)c1nccc2ccccc12 | · | 1 | 5 | -63 | · | · | ·
CCC(=O)N1C(Cc2ccccc2)COC1(C)C (stereo not drawn) | 1 | 0 | 8.9* | · | 5 | -3 | 1
CC(=O)N/C(N)=N/c1nc(=O)c2ccccc2s1 | 0 | 0 | 8.2* | -6 | 12 | 13* | 8.9*
Cc1[nH]ccc2cc3nc4ccccc4c3cc12 | · | 0 | 18* | 34 | · | 76* | 1
C/C(=N\NC(N)=O)c1ccc(Cl)s1 | 0 | 1 | 1 | 10 | 1 | · | ·
CCOC(=O)[C@]12CCCC3=C1N(CCC3)C(=O)[C@@H](CC(=O)NCc1cccc(C(F)(F)F)c1)C2 | · | · | -2 | · | · | · | ·
Cc1cc2oc3cc(NCCC4CCCN4C)ccc3c(=O)c2cc1C (stereo not drawn) | 0 | 0 | 8.8* | 35 | 8 | 21* | 8.7*
CCCOc1ccc(C(=O)NNC(=S)NC(=O)c2cccs2)cc1 | 0 | 0 | 13* | · | 5 | 3 | 0
O=C1NC(=S)N/C1=C/c1cc2c(cc1[N+](=O)[O-])OCO2 | 0 | 0 | 11* | · | 6 | 2 | 3
O=C(Nc1cccc(Cl)c1)Nc1cccc(C(=O)O)c1 | 1 | 1 | 14* | 78 | -5 | 7.9* | 4
C=CCN=C1NC(c2cccc(F)c2)C(C(=O)OC)=C(C)N1Cc1ccccc1C(F)(F)F (stereo not drawn) | · | · | -2 | · | · | · | ·
Cc1noc(C)c1-c1ccc(C(=O)Nc2ccccc2)c2occc12 | · | 0 | 12* | 14 | · | 4 | 16*
COc1cccc2cc(C(=O)OCC(=O)NCc3ccc4c(c3)OCO4)c(=O)oc12 | 0 | 0 | 11* | 17 | 2 | 6 | 5
COc1ccc(Cn2ccc3ccc(-c4ccc5ccn(Cc6ccccc6F)c5c4)cc32)cc1 | · | · | -4 | · | · | · | ·
COc1ccc(OC)c(NC(=O)COC(=O)CN2C(=O)NC3(CCCC3)C2=O)c1 | 0 | 0 | -2 | 7 | -1 | · | ·
F[B-](F)(F)COCc1ccccc1C#Cc1ccccc1 | · | · | 18* | · | · | 17* | 3
O=C(CSc1nnc2ccc(-c3cccnc3)nn12)Nc1ccccc1F | 0 | 0 | 2 | 10 | 19 | · | ·
Fc1ccccc1CSc1ncn[nH]1 | 0 | -1 | 9.0* | -3 | 0 | -2 | -1
COc1cccc(CC(=O)Nc2ccc(S(=O)(=O)Nc3nccs3)cc2)c1 | 0 | 0 | 8.4* | -1 | 0 | -2 | 2
